Reference: ChEMBL document CHEMBL1250448, “Inhibitor hijacking of Akt activation” (Nat Chem Biol, 2009)

Experiments:
[1] = molecular target: RAF proto-oncogene serine/threonine-protein kinase (Homo sapiens) (UniProt P04049); test: Inhibition of RAF1 at 1 uM in presence of 100 uM ATP by Select Screen kinase assay relative to untreated control
Summary of the method: (§1)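 Commercial SelectScreen profiling panel of 220 purified kinases. Each kinase was tested at a single inhibitor concentration of 1 μM, and activity was expressed as percent inhibition.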

[2] = system: Serine/threonine-protein kinase B-raf (Homo sapiens), P15056 [V600E]; test: Inhibition of BRAF V599E mutant at 1 uM in presence of 100 uM ATP by Select Screen kinase assay relative to untreated control
Summary of the method: (§2)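 Single-point screen at 1 μM against a panel of 220 purified kinases, run by Invitrogen staff as a SelectScreen profiling service. Read-out is percent inhibition of kinase activity.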

[3] = molecular target: Ephrin type-A receptor 5 (Homo sapiens) (UniProt P54756); test: Inhibition of EPHA5 at 1 uM in presence of 10 uM ATP by Select Screen kinase assay relative to untreated control; summary of the method: as §2
[4] = molecular target: Proto-oncogene tyrosine-protein kinase ROS (Homo sapiens) (UniProt P08922); test: Inhibition of ROS1 at 1 uM in presence of 10 uM ATP by Select Screen kinase assay relative to untreated control; summary of the method: as §1
[5] = molecular target: Ephrin type-A receptor 4 (Homo sapiens) (UniProt P54764); test: Inhibition of EPHA4 at 1 uM in presence of 100 uM ATP by Select Screen kinase assay relative to untreated control; summary of the method: as §2
[6] = molecular target: T1, Activin receptor type-1B (Homo sapiens) (UniProt P36896); test: Inhibition of ACVR1B at 1 uM in presence of 10 uM ATP by Select Screen kinase assay relative to untreated control; summary of the method: as §2
T1 sequence (whole entry): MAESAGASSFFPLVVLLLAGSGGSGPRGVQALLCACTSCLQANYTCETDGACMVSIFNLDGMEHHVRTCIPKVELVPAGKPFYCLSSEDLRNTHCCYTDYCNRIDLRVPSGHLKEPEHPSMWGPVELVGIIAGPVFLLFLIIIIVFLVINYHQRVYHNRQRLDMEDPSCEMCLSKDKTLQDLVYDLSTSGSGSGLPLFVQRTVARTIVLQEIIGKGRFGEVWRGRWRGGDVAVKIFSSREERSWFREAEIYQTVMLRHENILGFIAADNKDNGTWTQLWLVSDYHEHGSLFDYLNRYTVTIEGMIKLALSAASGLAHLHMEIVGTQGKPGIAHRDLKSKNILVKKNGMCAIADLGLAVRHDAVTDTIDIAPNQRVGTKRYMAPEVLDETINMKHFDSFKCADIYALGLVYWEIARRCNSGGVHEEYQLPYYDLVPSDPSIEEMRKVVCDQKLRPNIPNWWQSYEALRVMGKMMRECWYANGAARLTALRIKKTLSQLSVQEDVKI

[7] = molecular target: Proto-oncogene tyrosine-protein kinase Src (Homo sapiens) (UniProt P12931); test: Inhibition of SRC N1 at 1 uM in presence of 10 uM ATP by Select Screen kinase assay relative to untreated control; summary of the method: as §1
[8] = molecular target: Tyrosine-protein kinase Fes/Fps (Homo sapiens) (UniProt P07332); test: Inhibition of FES at 1 uM in presence of 10 uM ATP by Select Screen kinase assay relative to untreated control; summary of the method: as §2
[9] = molecular target: T2, Tyrosine-protein kinase receptor TYRO3 (Homo sapiens) (UniProt Q06418); test: Inhibition of TYRO3 at 1 uM in presence of 10 uM ATP by Select Screen kinase assay relative to untreated control; summary of the method: as §1
T2 sequence (whole entry): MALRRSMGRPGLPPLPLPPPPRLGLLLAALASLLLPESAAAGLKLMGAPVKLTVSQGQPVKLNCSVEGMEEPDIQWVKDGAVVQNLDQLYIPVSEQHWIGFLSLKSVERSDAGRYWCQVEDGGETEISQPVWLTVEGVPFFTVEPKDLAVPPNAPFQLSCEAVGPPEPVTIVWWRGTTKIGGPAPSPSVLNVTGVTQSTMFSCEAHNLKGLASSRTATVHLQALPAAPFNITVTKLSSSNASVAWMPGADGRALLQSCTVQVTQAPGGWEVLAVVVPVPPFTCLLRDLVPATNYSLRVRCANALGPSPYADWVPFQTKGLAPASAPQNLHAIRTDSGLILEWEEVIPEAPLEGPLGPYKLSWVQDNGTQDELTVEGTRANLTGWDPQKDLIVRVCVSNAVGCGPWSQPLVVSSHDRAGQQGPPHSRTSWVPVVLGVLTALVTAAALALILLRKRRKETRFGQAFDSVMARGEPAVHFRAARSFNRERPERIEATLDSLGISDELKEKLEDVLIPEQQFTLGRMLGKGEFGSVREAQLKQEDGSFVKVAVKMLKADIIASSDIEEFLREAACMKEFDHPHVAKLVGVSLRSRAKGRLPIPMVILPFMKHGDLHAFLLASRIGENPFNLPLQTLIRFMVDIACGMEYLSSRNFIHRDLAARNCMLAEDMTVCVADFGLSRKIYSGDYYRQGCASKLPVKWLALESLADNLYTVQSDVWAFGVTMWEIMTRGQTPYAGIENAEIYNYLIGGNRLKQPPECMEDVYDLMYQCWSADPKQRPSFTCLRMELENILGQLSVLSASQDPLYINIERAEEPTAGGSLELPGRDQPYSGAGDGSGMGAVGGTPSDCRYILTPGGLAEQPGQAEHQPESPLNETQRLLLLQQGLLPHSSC

[10] = molecular target: T3, Tyrosine-protein kinase ZAP-70 (Homo sapiens) (UniProt P43403); test: Inhibition of ZAP70 at 1 uM in presence of 10 uM ATP by Select Screen kinase assay relative to untreated control; summary of the method: as §1
T3 sequence (whole entry): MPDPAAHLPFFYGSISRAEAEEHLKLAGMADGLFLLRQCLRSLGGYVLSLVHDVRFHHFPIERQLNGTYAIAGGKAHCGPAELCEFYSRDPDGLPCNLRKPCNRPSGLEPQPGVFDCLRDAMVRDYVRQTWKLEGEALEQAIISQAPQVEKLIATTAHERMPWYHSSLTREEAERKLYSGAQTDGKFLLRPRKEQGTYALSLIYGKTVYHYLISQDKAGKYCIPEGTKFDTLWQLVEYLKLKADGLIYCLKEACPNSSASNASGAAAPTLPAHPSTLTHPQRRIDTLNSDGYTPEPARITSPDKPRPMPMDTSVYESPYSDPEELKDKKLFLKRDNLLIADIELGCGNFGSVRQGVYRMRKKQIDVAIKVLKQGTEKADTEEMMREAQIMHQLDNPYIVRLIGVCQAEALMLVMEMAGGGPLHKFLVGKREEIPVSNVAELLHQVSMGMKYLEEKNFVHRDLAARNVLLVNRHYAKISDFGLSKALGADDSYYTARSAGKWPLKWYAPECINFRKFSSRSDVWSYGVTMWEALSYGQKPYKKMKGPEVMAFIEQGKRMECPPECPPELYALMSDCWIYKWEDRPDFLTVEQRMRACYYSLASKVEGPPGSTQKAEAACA

Chain of Ephrin type-A receptor 5 (Homo sapiens) (P54756 whole entry): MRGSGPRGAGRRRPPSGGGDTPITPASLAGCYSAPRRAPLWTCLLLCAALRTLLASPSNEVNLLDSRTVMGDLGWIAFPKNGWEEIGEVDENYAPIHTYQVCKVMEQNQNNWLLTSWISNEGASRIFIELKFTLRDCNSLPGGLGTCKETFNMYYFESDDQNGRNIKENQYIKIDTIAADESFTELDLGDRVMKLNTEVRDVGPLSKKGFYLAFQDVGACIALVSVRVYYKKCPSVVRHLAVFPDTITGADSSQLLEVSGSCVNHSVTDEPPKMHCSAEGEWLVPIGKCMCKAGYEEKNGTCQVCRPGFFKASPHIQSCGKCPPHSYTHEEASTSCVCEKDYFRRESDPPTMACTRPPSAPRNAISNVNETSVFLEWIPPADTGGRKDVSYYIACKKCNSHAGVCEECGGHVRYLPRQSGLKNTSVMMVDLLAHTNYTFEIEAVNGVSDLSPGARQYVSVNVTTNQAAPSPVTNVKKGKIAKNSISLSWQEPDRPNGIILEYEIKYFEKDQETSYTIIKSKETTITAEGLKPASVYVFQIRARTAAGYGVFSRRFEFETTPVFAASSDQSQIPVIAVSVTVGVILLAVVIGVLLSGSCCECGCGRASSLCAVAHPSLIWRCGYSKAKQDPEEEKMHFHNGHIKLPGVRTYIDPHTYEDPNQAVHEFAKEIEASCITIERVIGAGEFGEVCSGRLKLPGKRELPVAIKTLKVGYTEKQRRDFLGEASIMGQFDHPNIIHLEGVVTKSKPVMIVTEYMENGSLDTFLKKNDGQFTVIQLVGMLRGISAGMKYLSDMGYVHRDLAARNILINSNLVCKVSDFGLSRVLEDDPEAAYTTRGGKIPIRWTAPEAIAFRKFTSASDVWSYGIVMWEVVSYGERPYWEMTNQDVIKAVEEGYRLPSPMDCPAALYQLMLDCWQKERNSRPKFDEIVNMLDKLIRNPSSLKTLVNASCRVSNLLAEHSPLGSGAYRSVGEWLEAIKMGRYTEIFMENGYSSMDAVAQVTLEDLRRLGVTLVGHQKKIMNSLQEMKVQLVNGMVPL
Chain of Ephrin type-A receptor 4 (Homo sapiens) (P54764 whole entry): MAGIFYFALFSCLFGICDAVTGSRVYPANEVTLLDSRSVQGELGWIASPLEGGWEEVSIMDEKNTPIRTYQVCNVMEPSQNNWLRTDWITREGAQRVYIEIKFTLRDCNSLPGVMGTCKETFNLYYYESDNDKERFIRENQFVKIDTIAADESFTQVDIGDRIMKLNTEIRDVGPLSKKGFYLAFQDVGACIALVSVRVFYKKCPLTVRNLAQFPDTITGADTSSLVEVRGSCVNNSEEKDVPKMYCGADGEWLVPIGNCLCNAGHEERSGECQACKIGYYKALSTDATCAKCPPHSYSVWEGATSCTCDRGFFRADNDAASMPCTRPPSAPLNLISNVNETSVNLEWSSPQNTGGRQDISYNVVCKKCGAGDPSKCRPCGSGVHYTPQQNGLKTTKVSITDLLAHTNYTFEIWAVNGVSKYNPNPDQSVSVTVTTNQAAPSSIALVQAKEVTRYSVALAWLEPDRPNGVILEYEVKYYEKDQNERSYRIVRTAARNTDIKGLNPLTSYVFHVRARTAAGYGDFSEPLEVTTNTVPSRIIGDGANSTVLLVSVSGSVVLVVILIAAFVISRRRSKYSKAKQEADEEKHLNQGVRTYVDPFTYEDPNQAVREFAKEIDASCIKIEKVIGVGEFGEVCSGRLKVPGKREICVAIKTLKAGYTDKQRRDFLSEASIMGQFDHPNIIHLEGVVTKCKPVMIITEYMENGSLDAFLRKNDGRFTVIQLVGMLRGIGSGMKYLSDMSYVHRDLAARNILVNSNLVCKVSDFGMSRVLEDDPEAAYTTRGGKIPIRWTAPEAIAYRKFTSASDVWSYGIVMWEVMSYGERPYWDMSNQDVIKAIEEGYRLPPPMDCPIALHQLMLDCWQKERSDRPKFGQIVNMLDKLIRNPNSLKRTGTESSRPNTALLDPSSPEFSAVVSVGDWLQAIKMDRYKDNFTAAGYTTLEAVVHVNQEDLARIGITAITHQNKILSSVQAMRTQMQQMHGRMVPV
Chain of RAF proto-oncogene serine/threonine-protein kinase (Homo sapiens) (P04049 whole entry): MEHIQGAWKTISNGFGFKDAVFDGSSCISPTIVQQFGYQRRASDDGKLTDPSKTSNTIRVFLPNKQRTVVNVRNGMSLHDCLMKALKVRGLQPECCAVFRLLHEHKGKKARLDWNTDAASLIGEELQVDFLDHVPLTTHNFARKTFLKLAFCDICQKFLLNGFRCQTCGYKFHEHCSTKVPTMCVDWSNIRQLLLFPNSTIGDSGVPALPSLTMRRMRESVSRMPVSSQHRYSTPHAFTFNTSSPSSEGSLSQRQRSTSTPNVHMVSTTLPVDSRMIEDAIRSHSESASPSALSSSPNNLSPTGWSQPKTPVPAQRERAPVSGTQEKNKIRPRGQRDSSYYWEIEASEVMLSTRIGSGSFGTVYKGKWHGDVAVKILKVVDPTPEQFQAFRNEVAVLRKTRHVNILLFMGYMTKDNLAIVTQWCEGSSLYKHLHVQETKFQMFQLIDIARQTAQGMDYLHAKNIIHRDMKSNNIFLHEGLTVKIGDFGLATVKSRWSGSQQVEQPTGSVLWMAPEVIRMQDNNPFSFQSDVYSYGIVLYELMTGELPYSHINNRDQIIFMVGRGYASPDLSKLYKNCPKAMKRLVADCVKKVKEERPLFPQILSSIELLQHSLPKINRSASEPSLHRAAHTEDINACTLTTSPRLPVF
Chain of Tyrosine-protein kinase Fes/Fps (Homo sapiens) (P07332 whole entry): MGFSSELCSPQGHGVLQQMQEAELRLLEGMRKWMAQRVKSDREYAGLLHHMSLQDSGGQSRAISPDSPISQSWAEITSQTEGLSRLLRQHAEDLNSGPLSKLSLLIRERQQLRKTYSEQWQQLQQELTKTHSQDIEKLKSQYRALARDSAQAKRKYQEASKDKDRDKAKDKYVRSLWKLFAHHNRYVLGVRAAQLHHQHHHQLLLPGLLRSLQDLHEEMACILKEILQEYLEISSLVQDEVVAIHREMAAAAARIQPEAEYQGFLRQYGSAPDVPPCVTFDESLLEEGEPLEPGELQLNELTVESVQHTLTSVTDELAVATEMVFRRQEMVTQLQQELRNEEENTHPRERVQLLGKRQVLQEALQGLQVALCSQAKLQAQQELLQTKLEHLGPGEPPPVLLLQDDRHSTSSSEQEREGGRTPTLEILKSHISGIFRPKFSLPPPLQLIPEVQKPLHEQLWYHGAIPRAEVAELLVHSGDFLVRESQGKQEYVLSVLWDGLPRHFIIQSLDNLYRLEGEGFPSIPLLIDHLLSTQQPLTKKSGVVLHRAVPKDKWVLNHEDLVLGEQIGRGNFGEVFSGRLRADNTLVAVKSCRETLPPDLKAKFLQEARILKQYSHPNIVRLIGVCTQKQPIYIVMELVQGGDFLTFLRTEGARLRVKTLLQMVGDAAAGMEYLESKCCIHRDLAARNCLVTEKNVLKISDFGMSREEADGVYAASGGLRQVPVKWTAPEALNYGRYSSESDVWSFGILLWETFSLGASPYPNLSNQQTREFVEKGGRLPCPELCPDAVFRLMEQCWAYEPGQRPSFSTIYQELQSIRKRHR
Chain of Serine/threonine-protein kinase B-raf (Homo sapiens), P15056 [V600E] (P15056 whole entry V600E): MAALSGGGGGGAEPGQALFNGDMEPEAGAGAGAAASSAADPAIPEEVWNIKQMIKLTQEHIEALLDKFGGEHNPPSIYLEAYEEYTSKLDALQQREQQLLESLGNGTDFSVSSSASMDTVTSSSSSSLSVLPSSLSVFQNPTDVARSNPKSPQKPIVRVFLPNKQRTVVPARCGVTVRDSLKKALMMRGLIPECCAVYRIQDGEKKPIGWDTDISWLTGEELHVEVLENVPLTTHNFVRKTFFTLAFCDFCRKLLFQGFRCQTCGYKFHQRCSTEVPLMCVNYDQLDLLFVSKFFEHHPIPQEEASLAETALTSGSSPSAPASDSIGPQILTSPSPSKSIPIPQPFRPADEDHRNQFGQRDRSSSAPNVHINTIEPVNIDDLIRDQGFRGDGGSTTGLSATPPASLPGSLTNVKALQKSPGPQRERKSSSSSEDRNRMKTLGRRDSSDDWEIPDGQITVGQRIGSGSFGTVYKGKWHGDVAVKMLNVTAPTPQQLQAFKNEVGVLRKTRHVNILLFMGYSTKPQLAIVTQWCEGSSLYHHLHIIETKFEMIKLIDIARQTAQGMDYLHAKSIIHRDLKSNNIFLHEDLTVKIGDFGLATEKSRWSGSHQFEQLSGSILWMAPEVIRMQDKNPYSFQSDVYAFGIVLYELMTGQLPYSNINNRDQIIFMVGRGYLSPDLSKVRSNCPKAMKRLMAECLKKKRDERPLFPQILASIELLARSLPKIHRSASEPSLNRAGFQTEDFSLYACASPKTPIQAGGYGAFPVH
Chain of Proto-oncogene tyrosine-protein kinase Src (Homo sapiens) (P12931 2-536 limits assumed): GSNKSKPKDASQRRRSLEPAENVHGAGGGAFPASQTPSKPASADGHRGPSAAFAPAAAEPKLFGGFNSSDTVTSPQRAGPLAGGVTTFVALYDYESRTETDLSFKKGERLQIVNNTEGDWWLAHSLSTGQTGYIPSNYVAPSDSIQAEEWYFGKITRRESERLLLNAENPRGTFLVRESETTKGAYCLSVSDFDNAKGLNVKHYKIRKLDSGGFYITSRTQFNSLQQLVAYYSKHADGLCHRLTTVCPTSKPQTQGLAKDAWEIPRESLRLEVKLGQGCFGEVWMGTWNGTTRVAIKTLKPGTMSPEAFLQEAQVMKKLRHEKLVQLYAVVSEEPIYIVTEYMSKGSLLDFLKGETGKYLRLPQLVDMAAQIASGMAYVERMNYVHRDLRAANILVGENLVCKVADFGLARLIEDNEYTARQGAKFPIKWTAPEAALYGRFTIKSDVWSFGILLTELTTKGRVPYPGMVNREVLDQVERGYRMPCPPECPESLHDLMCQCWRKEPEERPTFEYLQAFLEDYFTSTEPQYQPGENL

| inhibition [1] | inhibition [2] | inhibition [3] | inhibition [4] | inhibition [5] | inhibition [6] | inhibition [7] | inhibition [8] | inhibition [9] | inhibition [10] | Structure (SMILES) |
| --- | --- | --- | --- | --- | --- | --- | --- | --- | --- | --- |
| 12% | 9% | 11% | 21% | 9% | -2% | 15% | 16% | 37% | 4% | COc1ccccc1N1CCN(c2ncnc3[nH]nc(Br)c23)CC1 |
| 43% | 52% | 18% | 5% | 11% | 7% | 30% | 37% | 42% | 24% | O=C(NCCCNc1nc(Nc2cccc(NC(=O)N3CCCC3)c2)ncc1I)c1cccs1 |

| Structure (SMILES) | inhibition [1] | inhibition [2] | inhibition [3] | inhibition [4] | inhibition [5] | inhibition [6] | inhibition [7] | inhibition [8] | inhibition [9] | inhibition [10] |
| --- | --- | --- | --- | --- | --- | --- | --- | --- | --- | --- |
| Cc1n[nH]c2ccc(-c3cncc(OC[C@@H](N)Cc4c[nH]c5ccccc45)c3)cc12 | 81% | 45% | 1% | 17% | -4% | 0% | 5% | 40% | 14% | 11% |
